# An excerpt weighted towards active compounds, which were near 1.5% of everything screened.
# Cneo AK release = Cryptococcus neoformans lysis via adenylate kinase release; C. neoformans lysis, adenylate kinase release luminescence, 4 h; normalised: neutral wells 0, clomiphene wells 100; lysis activity, % at 15 µM; 360,000 tested, 0.2% active; AID 651654;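 active = mean lysis activity across replicates of at least 80%, whatever share of replicates individually reach that level; inactive = mean lysis activity below 80%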
#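 Material – log-phase Cryptococcus neoformans yeast cells · Input – 5 × 10^6 yeast cells/mL · Medium – fresh YPD growth medium · Doses – single compound concentration per well · Timing – static 4 h at 37 °C with compound, 1 h detection · Detection – adenylate kinase release luminescence · Read-out – signal increase indicating cell lysis · Control set – Clomiphene as positive lysis control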
# MITF act = increases MITF-driven TRPM1 promoter luciferase signal. SK-MEL-5 TRPM1-promoter luciferase, 24 h; % of positive control, neutral wells = 0. activation, % at 12.5 µM. 300,000 tested, 0.75% active. AID 588334;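 active = mean activation of at least 80% with every replicate also reaching 80%; inconclusive = mean reaches 80% but some replicate falls short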;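 note: 0% = neutral control wells and 100% = parthenolide positive control wells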
# Wnt bcat act = activators of Wnt/beta-catenin signaling; Wnt/beta-catenin reporter cell assay, activator, plate reader; activation, % at 9.35 µM; 300,000 tested, 1.2% active; in the data active = activation above about 30%, passing the limit was not always enough; inconclusive = no clear call, values can overlap the other calls;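 note: 0% = neutral control wells and 100% = positive control wells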
# PGC1a acetyl inh = PGC1a acetylation modulation, inhibitor mode; U2OS PGC1a acetylation, AlphaScreen anti-acetyl-lysine; with virally co-expressed GCN5 acetyltransferase; inhibition, % at 15.6 µM; 350,000 tested, 0.17% active; AID 651687;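 active = every replicate shows inhibition of at least 40%; inconclusive = mean inhibition at least 40% but some replicate below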;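 note: 0% = neutral control wells and 100% = positive control wells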
# An asterisk follows results filed as active; ? = inconclusive; nt = no result given.
SMILES,Cneo AK release,MITF act,Wnt bcat act,PGC1a acetyl inh
C/C(=N\OC(=O)Nc1ccccc1)c1ccc(C)cc1,nt,100.7*,0.2,5.0
CC(C)NC(=O)N1CCCCN2[C@@H](CO)[C@@H](c3ccc(C#CC4CC4)cc3)[C@@H]2C1,-0.3,nt,nt,9.3
C[C@@H]1CN([C@H](C)CO)C(=O)c2cccc(NS(=O)(=O)c3cn(C)cn3)c2O[C@H]1CN(C)C,2.0,nt,nt,2.2
O=C(Cc1ccccn1)N[C@H]1C=C[C@H](CC(=O)N2CCCCC2)O[C@H]1CO,0.4,nt,nt,3.9
c1ccc2c(c1)oc1c(NCC3CCCO3)ncnc12 (configuration not stated),-4.2,16.6,53.9*,19.4
CC(=O)c1cccc2c(O)c(C3=Nc4ccccc4C3=O)[nH]c12,-3.5,-37.7,40.3*,-0.7
O=C1c2ccccc2NC(c2ccccc2O)N1c1ccc(F)cc1 (configuration not stated),-3.5,77.1,19.2,4.8
COc1ccc(-c2noc(Cc3cccs3)n2)cc1,-4.5,118.6*,16.5,-8.9
O=C(Nc1ccc2c(c1)CCC2)Nc1ccc(F)cc1F,-3.0,78.6,41.2*,7.0
O=C(Nc1cccc(NC(=O)c2ccc(-c3ccc(Br)cc3)o2)c1)c1ccccc1,nt,42.7,nt,-14.7
COc1ccc2c3c(n(C)c2c1)[C@@H](CO)N(Cc1ccc(Cl)cc1)CC31CN(CC2CC2)C1,nt,nt,nt,-14.6
O=C(Nc1ccc(OC(F)F)c(Cl)c1)c1cccc(OC(F)F)c1,1.2,88.0*,nt,-3.5
Clc1cccc2sc(N3CCCCC3)nc12,8.7,nt,nt,12.8
C[C@@H]1CCCCO[C@H](CN(C)S(=O)(=O)c2ccc(F)cc2)[C@@H](C)CN([C@H](C)CO)C(=O)c2cc(NC(=O)CCCCCC(=O)Nc3ccccc3N)ccc2O1,-7.4,nt,nt,-7.6
CN(C)c1ccc(/C=N/NC(=O)c2ccco2)cc1,-6.6,44.2,42.0*,12.6
O=C(C[C@@H]1C[C@@H]2c3cc(NC(=O)NC4CCCC4)ccc3O[C@@H]2[C@H](CO)O1)NCc1ccncc1,10.6,nt,nt,3.7
COc1cccc(NC(=O)C(=O)NCC2CCCN2S(=O)(=O)c2ccccc2)c1 (configuration not stated),nt,157.8*,43.4*,nt
COc1ccc2c3c(n(C)c2c1)[C@H](CO)N(Cc1ccccc1Cl)CC31CCN(C(C)=O)CC1,nt,nt,nt,-1.9
O=C(N[C@H]1CC[C@@H](CCn2cc(-c3ccccc3)nn2)O[C@H]1CO)c1ccccc1F,0.9,nt,nt,8.7
CCOC(=O)C1CCCN(c2ncnc3c2cnn3-c2cccc(C)c2)C1 (configuration not stated),-7.9,-19.6,nt,-0.8
CCOc1cc(/C=C2\C(=O)N(CCC#N)N=C2C)ccc1OCC(N)=O,nt,-5.3,0.2,nt
COc1ccccc1C(=O)Nc1nnc(SCC(=O)NC2CCCC2)s1,-7.8,91.1*,nt,-3.5
C[C@H](CO)N1C[C@H](C)[C@H](CN(C)C(=O)NC2CCCCC2)OCCCC[C@H](C)Oc2ccc(NC(=O)C3CCCCC3)cc2C1=O,103.8*,nt,nt,7.6
COc1ccc(Nc2oc(-c3ccc(Cl)cc3)nc2C#N)cc1,-0.8,31.0,13.5,-6.9
CC(C)=CC(=O)Nc1ccc(OCc2ccccc2)cc1,nt,63.7,41.4*,-14.7
SMILES,Cneo AK release,MITF act,Wnt bcat act,PGC1a acetyl inh
CCCN(C)C[C@H]1OCCCC[C@@H](C)Oc2ccc(NC(=O)NC(C)C)cc2C(=O)N([C@@H](C)CO)C[C@H]1C,92.0*,nt,nt,-1.5
Nc1nc(CSc2n[nH]c(-c3ccccc3)n2)nc(Nc2ccccc2)n1,-0.1,15.6,nt,3.9
O=C(O)c1ccc(COc2ccc3c(c2)CCC3)cc1,-0.8,24.5,33.0*,4.6
O=C1CC(c2ccc3c(c2)OCO3)Sc2nc3ccccc3n21 (configuration not stated),-3.3,11.9,nt,14.9
O=C(C[C@@H]1CC[C@@H]2[C@H](COC[C@H](O)CN2CC2CCCC2)O1)NCc1ccc(Cl)cc1,nt,nt,nt,-4.3
CCCCCC(=O)N1C[C@H](n2cc(-c3ccc(F)cc3)nn2)[C@@H](O)C[C@@H]1c1ccc(C)cc1,7.5,nt,-0.1,66.6*
CC(C)c1ccc(CNc2ncc(Br)cn2)cc1,-1.1,95.6*,20.9,1.6
O=C(N/N=C/c1ccsc1)c1ccc2c(c1)OCO2,-0.7,86.3*,13.8,nt
O=C(Nc1ccc(Br)cc1)c1cc2ccccn2n1,-0.8,35.0,52.6*,-8.4
C[C@@H]1CN([C@@H](C)CO)C(=O)c2cc(C#CC3CC3)cnc2O[C@@H]1CN(C)C(=O)C1CCCCC1,nt,nt,nt,-8.2
CC(C=NNc1ccc([N+](=O)[O-])cn1)=Cc1ccccc1,2.2,77.9,63.7*,-10.1
Cc1cc(C(=O)COC(=O)c2ccc(O)cc2)c(C)n1-c1ccccc1F,nt,10.3,-0.9,nt
Fc1ccc2nc(N3CCCC3)sc2c1,-1.3,156.0*,-0.3,10.8
COCC(=O)N1[C@H](CO)[C@@H](c2ccc(C3=CCCCC3)cc2)[C@@H]1C#N,5.5,nt,nt,0.5
C/C=C/c1cnc2c(c1)C(=O)N([C@H](C)CO)C[C@@H](C)[C@H](CN(C)C(=O)Cc1ccccc1)O2,3.3,nt,nt,27.5
CCCNC(=O)N1CC2(C1)[C@H](c1ccccc1)[C@@H](CO)N2CC1CCOCC1,nt,nt,nt,-16.0
CC1(C(=O)NS(=O)(=O)c2ccc(C#N)cc2)CCN1C(=O)C1CCCCC1 (configuration not stated),0.7,nt,-2.2,3.5
Cn1c(NC(=O)c2ccc(F)cc2)c(-c2cccs2)c(=O)c2ccccc21,nt,7.2,-4.9,nt
O=C(Nc1ccc(NC(=O)c2cccs2)cc1)c1ccco1,-0.6,97.8*,nt,-2.6
O=C(Nc1ccc(F)cc1)c1ccccc1F,nt,81.7*,22.2,5.4
CC(C)NC(=O)Nc1cccc2c1O[C@H](CN(C)C)[C@H](C)CN([C@H](C)CO)C2=O,99.9*,nt,nt,6.7
CCOC(=O)/C=C/c1ccc2oc3ccccc3c(=O)c2c1,-2.7,97.2*,22.7,nt
CCC(=O)N1[C@H](CO)[C@@H](c2ccc(C3=CCCC3)cc2)[C@H]1CNC(=O)CN(C)C,nt,nt,nt,-0.1
Fc1cc(F)c2nc(N3CCCCC3)sc2c1,-0.2,45.8,20.6,0.1
CCCOc1ccc2c(C)c(CC(=O)OC)c(=O)oc2c1,-1.5,125.5*,nt,-7.7
C[C@H]1CN([C@@H](C)CO)C(=O)c2cc(C#Cc3ccccc3F)cnc2O[C@H]1CN(C)C(=O)C1CC1,-12.4,nt,nt,10.6
Cc1ccc(Nc2cc(C)nc(-c3ccccc3)n2)cc1,-2.1,121.8*,?,-0.6
O=C(N=C1N=C2C=CC=CN2Cc2ccccc21)c1ccc(S(=O)(=O)N2CCCC2)cc1,1.7,102.6*,44.0*,-12.1
CCN(CC)c1ccc(/C=N/NC(=O)c2ccc(Br)o2)cc1,nt,115.9*,-0.2,nt
